Unmarked numbers belong to inactive results.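 Rule for the calls, unless noted: active = growth inhibition above 25% in both replicates, a cutoff set 3 SD above the mean; inconclusive = above 25% in only one replicate; inactive = the rest.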
Test: growth suppression of yeast trafficking mutant, preliminary HTS, modulators of trafficking downstream of Golgi apparatus project, 1536-format plate, OD 615 nm (AID 637; in the data active = inhibition above about 30%)
Settings: yeast transport mutant growth, absorbance 615 nm, 18 h; active compounds read high

Structure (SMILES)	inhibition [%]
Cc1nnc2n(-c3ccc(Cl)cc3)c(=O)c3c4c(sc3n12)CN(C)CC4	-4.1
O=c1oc2c3c4c(cc2s1)CCCN4CCC3	-2
Cc1cc(C)n2nc(SCc3nc4ccccc4[nH]3)nc2n1	3.28
Cc1cc(C)cc(N(CC(=O)Nc2cccc(C)n2)S(=O)(=O)c2c(C)noc2C)c1	-2
COc1cccc(C2C3=C(N=C4SCC(=O)N42)c2ccccc2CC3)c1OC (stereo not given)	-6.83
O=C(Cn1nc(Cc2ccncc2)c2ccccc2c1=O)N1CCN(C(=O)c2ccco2)CC1	-4.5
O=C(Nc1c(C(=O)NCc2ccco2)cnn1-c1ccccc1)c1ccc(F)cc1	-6
Cc1nc2ccc(S(=O)(=O)NC(C(=O)Nc3nccs3)C(C)C)cc2s1 (stereo not given)	-0.17
Cn1nnnc1SCC(=O)N1CCN(c2ccccc2)CC1	-6.33
COc1cc2c(cc1OC)-c1nnc(C)n1C1(CCCC1)C2	-1.17
CS(=O)(=O)N(Cc1ccco1)CC(O)Cn1c2ccccc2c2ccccc21 (stereo not given)	-4.5
COc1cccc(C2=NOC(C(=O)N3CCc4ccccc4C3)C2)c1 (stereo not given)	-1.83
O=C(CC1Oc2ccccc2NC1=O)NCCCN1CCOCC1 (stereo not given)	2.67
CCOC(=O)N1CCN(C(=O)c2ccc(CS(=O)(=O)c3c(Cl)cccc3Cl)o2)CC1	-3.33
CCn1cc(SCC(=O)Nc2cc(C)on2)c2ccccc21	-1.15
COc1ccccc1N1CCN(C(=O)N2CCOCC2)CC1	-5.57
O=C(CSc1nnc2ccccn12)c1ccccc1	-3.44
CCOc1ccc(N(CC(=O)OC)S(=O)(=O)c2ccc(OC)c(OC)c2)cc1	-4.83
CCCCSc1nc(CCC)cc(=O)[nH]1	-12.5
O=C(CN1CCN(Cc2ccccc2F)C1=O)NCc1cccnc1	-1.97

Structure (SMILES)	inhibition [%]
COc1ccc(OC)c(C(=O)c2ccc(C(=O)O)cc2)c1	1.94
Cc1ccc(C)n1-n1c(C)nc2sc(-c3ccccc3)cc2c1=O	2.67
CCn1c(C(=O)N2CCC(C(=O)N3CCN(c4ccccn4)CC3)CC2)cc2sccc21	-3.5
C=CCSc1nc(N)c2c(C)c(C)sc2n1	-8.33
COc1ccc(OCCSc2nc3ccccc3n2CC(=O)O)cc1	-2
Cc1nnc(SCC(=O)NCc2ccccc2)s1	-2
Clc1ccc(SCCCCn2ccnc2)cc1	-1
CC1(C)Oc2ccc3ccc(=O)oc3c2C(N2CCCCC2)C1O (stereo not given)	-4.33
CSCCC(N=CC1=C(O)CC(C)(C)CC1=O)C(=O)O (stereo not given)	-6
COc1ccc(C)cc1NC(=O)C1CCN(S(=O)(=O)c2cccc3cccnc23)CC1	-1.48
CCOc1ccc(-c2nnc(SCC(=O)N3CCN(c4ccccc4)CC3)o2)cc1	-3.28
CCCOc1ccc2ccccc2c1/C=N/n1cnnc1	2.67
O=C(Cn1cc2c(n1)CCCCC2)N1CCc2ccccc21	-7.87
CCn1cc(C(=O)N2CCOCC2)c(=O)c2cc(S(=O)(=O)N(C)C3CCCCC3)ccc21	0.5
COCCn1c(SCC(=O)Nc2ccc3c(c2)OCCO3)nc2c(c1=O)SC(C)C2 (stereo not given)	-2
CC(C)CCN(C)C1CCN(S(=O)(=O)c2ccc(F)cc2)CC1	-4.33
COc1ccccc1-n1c(=O)[nH]c2c(C(N)=O)nc(-c3cccnc3)nc21	-3.93
Cn1c(/C=N/n2cnnc2)nc2ccccc21	-5
CN1CCN(CCCNC(=O)Cn2ncc3c4ccccc4n(C)c3c2=O)CC1	10.8
CCOc1ccc(N(CC(=O)NCc2ccco2)S(=O)(=O)c2ccc(OC)c(OC)c2)cc1	-6.5

Test: OD615 S. cerevisiae growth inhibition, permissive medium, pilot counter-assay, permissive growth control for S. cerevisiae lifespan shortening project (AID 705)
Settings: OD615, 24 h, at 10 µM, active compounds read high
Procedure, shortened: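 System: Engineered DeaD yeast | Buffer or medium: SC raffinose/galactose permissive medium | Doses: 10 µM single dose, 0.25% DMSO | Times: 24 h exposure, 30 °C | Measured by: OD615 turbidity read | Read-out: Yeast growth inhibition indicated by reduced 24 h OD615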

Structure (SMILES)	growth inhibition [%]
Cc1nnc2n(-c3ccc(Cl)cc3)c(=O)c3c4c(sc3n12)CN(C)CC4	-4.76
O=c1oc2c3c4c(cc2s1)CCCN4CCC3	2.12
Cc1cc(C)n2nc(SCc3nc4ccccc4[nH]3)nc2n1	-5.58
Cc1cc(C)cc(N(CC(=O)Nc2cccc(C)n2)S(=O)(=O)c2c(C)noc2C)c1	-12.3
COc1cccc(C2C3=C(N=C4SCC(=O)N42)c2ccccc2CC3)c1OC (stereo not given)	-15.1
O=C(Cn1nc(Cc2ccncc2)c2ccccc2c1=O)N1CCN(C(=O)c2ccco2)CC1	-0.345
O=C(Nc1c(C(=O)NCc2ccco2)cnn1-c1ccccc1)c1ccc(F)cc1	-0.04
Cc1nc2ccc(S(=O)(=O)NC(C(=O)Nc3nccs3)C(C)C)cc2s1 (stereo not given)	-5.25
Cn1nnnc1SCC(=O)N1CCN(c2ccccc2)CC1	-0.355
COc1cc2c(cc1OC)-c1nnc(C)n1C1(CCCC1)C2	-10.2
CS(=O)(=O)N(Cc1ccco1)CC(O)Cn1c2ccccc2c2ccccc21 (stereo not given)	-6.72
COc1cccc(C2=NOC(C(=O)N3CCc4ccccc4C3)C2)c1 (stereo not given)	-9.41
O=C(CC1Oc2ccccc2NC1=O)NCCCN1CCOCC1 (stereo not given)	2.08
CCOC(=O)N1CCN(C(=O)c2ccc(CS(=O)(=O)c3c(Cl)cccc3Cl)o2)CC1	-9.35
CCn1cc(SCC(=O)Nc2cc(C)on2)c2ccccc21	-5.85
COc1ccccc1N1CCN(C(=O)N2CCOCC2)CC1	-17.3
O=C(CSc1nnc2ccccn12)c1ccccc1	-13.8
CCOc1ccc(N(CC(=O)OC)S(=O)(=O)c2ccc(OC)c(OC)c2)cc1	-11.6
CCCCSc1nc(CCC)cc(=O)[nH]1	-14.4
O=C(CN1CCN(Cc2ccccc2F)C1=O)NCc1cccnc1	2.81

Structure (SMILES)	growth inhibition [%]
COc1ccc(OC)c(C(=O)c2ccc(C(=O)O)cc2)c1	-10.1
Cc1ccc(C)n1-n1c(C)nc2sc(-c3ccccc3)cc2c1=O	-3.25
CCn1c(C(=O)N2CCC(C(=O)N3CCN(c4ccccn4)CC3)CC2)cc2sccc21	-11.8
C=CCSc1nc(N)c2c(C)c(C)sc2n1	-10.6
COc1ccc(OCCSc2nc3ccccc3n2CC(=O)O)cc1	-2.19
Cc1nnc(SCC(=O)NCc2ccccc2)s1	-11.3
Clc1ccc(SCCCCn2ccnc2)cc1	1.02
CC1(C)Oc2ccc3ccc(=O)oc3c2C(N2CCCCC2)C1O (stereo not given)	-4.78
CSCCC(N=CC1=C(O)CC(C)(C)CC1=O)C(=O)O (stereo not given)	1.4
COc1ccc(C)cc1NC(=O)C1CCN(S(=O)(=O)c2cccc3cccnc23)CC1	-0.795
CCOc1ccc(-c2nnc(SCC(=O)N3CCN(c4ccccc4)CC3)o2)cc1	-3.14
CCCOc1ccc2ccccc2c1/C=N/n1cnnc1	-0.81
O=C(Cn1cc2c(n1)CCCCC2)N1CCc2ccccc21	-4.03
CCn1cc(C(=O)N2CCOCC2)c(=O)c2cc(S(=O)(=O)N(C)C3CCCCC3)ccc21	-13.6
COCCn1c(SCC(=O)Nc2ccc3c(c2)OCCO3)nc2c(c1=O)SC(C)C2 (stereo not given)	-6.57
CC(C)CCN(C)C1CCN(S(=O)(=O)c2ccc(F)cc2)CC1	-7.46
COc1ccccc1-n1c(=O)[nH]c2c(C(N)=O)nc(-c3cccnc3)nc21	-7.79
Cn1c(/C=N/n2cnnc2)nc2ccccc21	-4.11
CN1CCN(CCCNC(=O)Cn2ncc3c4ccccc4n(C)c3c2=O)CC1	-16.9
CCOc1ccc(N(CC(=O)NCc2ccco2)S(=O)(=O)c2ccc(OC)c(OC)c2)cc1	-3.81

— PubChem BioAssay
